Assay results: ChEMBL document CHEMBL3286091, “Novel N-linked aminopiperidine-based gyrase inhibitors with improved hERG and in vivo efficacy against Mycobacterium tuberculosis” (J Med Chem, 2014)
Converted amounts (≈) assume the structure as drawn. The source made the active and inactive calls. The calls are words filed in the database; no cut-off is given here.

Assays:
[1] = system: Mycobacterium tuberculosis; assay: Antimycobacterial activity against moxifloxacin-resistant Mycobacterium tuberculosis harboring DNA gyraseA G88N mutant; type: functional
[2] = system: Mycobacterium tuberculosis; assay: Antimycobacterial activity against 2-oxo-1-(2-(4-((3-oxo-3,4-dihydro-2H-pyrido[3,2-b][1,4]oxazin-6-yl)methylamino)piperidin-1-yl)ethyl)-1,2-dihydroquinoline-7-carbonitrile-resistant Mycobacterium tuberculosis harboring DNA gyraseA A74V mutant; type: functional
[3] = Ratio of MIC for 5-(((3S,4R)-3-Fluoro-1-(2-(7-methoxy-2-oxo-1,5-naphthyridin-1(2H)-yl)ethyl)piperidin-4-ylamino)methyl)-2-methylnicotinonitrile-resistant Mycobacterium tuberculosis harboring DNA gyraseA D89N mutant to MIC for wild-type Mycobacterium tuberculosis H37Rv ATCC 27294; type: functional
[4] = system: Mycobacterium tuberculosis; assay: Antimycobacterial activity against spontaneously resistant mutant of Mycobacterium tuberculosis H37Rv at 8 times MIC up to 6 to 8 weeks; type: functional, organism-based
Method in brief: (§1)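 Single-step selection: mid-log H37Rv culture concentrated 100-fold to ~10^10 cfu/mL and plated in dilutions on 7H11 agar with varying drug concentrations. Drug-free plates were counted after 4 weeks at 37 °C and drug plates after 6−8 weeks. Frequency is the colony count on drug plates divided by viable cfu on drug-free plates.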

[5] = Ratio of MIC for 2-oxo-1-(2-(4-((3-oxo-3,4-dihydro-2H-pyrido[3,2-b][1,4]oxazin-6-yl)methylamino)piperidin-1-yl)ethyl)-1,2-dihydroquinoline-7-carbonitrile-resistant Mycobacterium tuberculosis harboring DNA gyraseA A74V mutant to MIC for wild-type Mycobacterium tuberculosis H37Rv ATCC 27294; type: functional
[6] = system: Mycobacterium tuberculosis; assay: Antimycobacterial activity against 5-(((3S,4R)-3-Fluoro-1-(2-(7-methoxy-2-oxo-1,5-naphthyridin-1(2H)-yl)ethyl)piperidin-4-ylamino)methyl)-2-methylnicotinonitrile-resistant Mycobacterium tuberculosis harboring DNA gyraseA D89N mutant; type: functional
[7] = system: Mycobacterium tuberculosis; assay: Antimycobacterial activity against spontaneously resistant mutant of Mycobacterium tuberculosis H37Rv at 10 to 20 times MIC up to 6 to 8 weeks; type: functional, organism-based; method in brief: as §1

## N#Cc1ccc2ccc(=O)n(CCN3CCC(NCc4ccc5c(n4)NC(=O)CO5)CC3)c2c1
[1]
  MIC: 0.03 µg/mL (≈ 0.0654 µM)
[2]
  MIC: 2 µg/mL (≈ 4.36 µM)
[3]
  Ratio: > 16
[4]
  Activity: inactive
[5]
  Ratio: > 16
[6]
  MIC: >2 µg/mL

## CO[C@H]1/C=C/O[C@@]2(C)Oc3c(C)c(O)c4c(O)c(c(/C=N/N5CCN(C)CC5)c(O)c4c3C2=O)NC(=O)/C(C)=C\C=C\[C@H](C)[C@H](O)[C@@H](C)[C@@H](O)[C@@H](C)[C@H](OC(C)=O)[C@@H]1C [RIFAMPIN]
[1]
  MIC: 0.008 µg/mL (≈ 0.00972 µM)
[2]
  MIC: 0.008 µg/mL (≈ 0.00972 µM)
[6]
  MIC: 0.015 µg/mL (≈ 0.0182 µM)

## O=C(O)c1cn(C2CC2)c2cc(N3CCNCC3)c(F)cc2c1=O [CIPROFLOXACIN]
[1]
  MIC: 8 µg/mL (≈ 24.1 µM)
[2]
  MIC: 0.25 µg/mL (≈ 0.754 µM)
[3]
  Ratio: 16
[4]
  Activity: inactive
[6]
  MIC: 4 µg/mL (≈ 12.1 µM)

## COc1c(N2C[C@@H]3CCCN[C@@H]3C2)c(F)cc2c(=O)c(C(=O)O)cn(C3CC3)c12 [MOXIFLOXACIN]
[7]
  Activity: inactive
[1]
  MIC: 4 µg/mL (≈ 9.96 µM)
[2]
  MIC: 0.06 µg/mL (≈ 0.149 µM)
[6]
  MIC: 1 µg/mL (≈ 2.49 µM)

## Cc1ncc(CNC2CCN(CCn3c(=O)ccc4ccc(C#N)cc43)CC2)cc1C#N
[1]
  MIC: 0.06 µg/mL (≈ 0.141 µM)
[2]
  MIC: >2 µg/mL
[3]
  Ratio: > 16
[5]
  Ratio: > 16
[6]
  MIC: >2 µg/mL

## NNC(=O)c1ccncc1 [ISONIAZID]
[1]
  MIC: 0.06 µg/mL (≈ 0.438 µM)
[2]
  MIC: 0.06 µg/mL (≈ 0.438 µM)
[6]
  MIC: 0.03 µg/mL (≈ 0.219 µM)

## COc1cnc2ccc(=O)n(CCN3CC[C@@H](NCc4cnc(C)c(C#N)c4)[C@@H](F)C3)c2c1
[7]
  Activity: inactive
[1]
  MIC: 0.03 µg/mL (≈ 0.0666 µM)
[2]
  MIC: 1 µg/mL (≈ 2.22 µM)
[3]
  Ratio: > 16
[5]
  Ratio: > 16
[6]
  MIC: >1 µg/mL

## CC1COc2c(N3CCN(C)CC3)c(F)cc3c(=O)c(C(=O)O)cn1c23 (centres undefined) [OFLOXACIN]
[1]
  MIC: 16 µg/mL (≈ 44.3 µM)
[2]
  MIC: 1 µg/mL (≈ 2.77 µM)
[3]
  Ratio: 8
[6]
  MIC: 4 µg/mL (≈ 11.1 µM)

## O=C1COc2ccc(CN[C@H]3CCN(CCn4c(=O)ccc5ncc(F)cc54)C[C@H]3F)nc2N1
[1]
  MIC: 0.06 µg/mL (≈ 0.128 µM)
[2]
  MIC: >2 µg/mL
[6]
  MIC: >2 µg/mL
